Data: the RNAGym collection of RNA variant scans (doi:10.1126/science.aae0568)
Variants at the floor of the assay were thinned out.

B1: tRNA (parent)
chain: GUUCCGUUGGCGUAAUGGUAACGCGUCUCCCUCCUAAGGAGAAGACUGCGGGUUCGAGUCCCGUACGGAACG

Variants of: B1
Assay: yeast fitness relative to wild type (ratio to wild type); higher = fitter; tRNA-Arg(CCU), competitive growth, 37 C, YPD
Procedure, shortened: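 Gene amplicons from the start population and from each of six end populations were read by 100-nucleotide paired-end sequencing. Those end populations came from pooled Saccharomyces cerevisiae strains carrying tRNA-Arg(CCU) gene variants at the native locus, competed in YPD at 37°C for 24 hours. Fitness relative to wild type was worked out from changes in genotype frequencies. Genotypes needed ≥ 100 starting reads, and estimates < 0.5 were set to 0.5.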

Compared with C4U G10A A15C, C4U C31G is higher in yeast fitness: 0.551 for the first, 0.868 for the second.

Compared with C4U C31A, C4U G10A C22U is lower in yeast fitness: 0.827 for the first, no more than 0.5 for the second.

C4U C30U U53G G56C C62G and C4U U16A A20U U28C U35C G39C A42C G48A cannot be ordered by yeast fitness: no more than 0.5 for the first, no more than 0.5 for the second.

First: C4U C31G A42C C66U
Second: C4U C55U A57U
The yeast fitness of the first is lower: no more than 0.5 for the first, 0.536 for the second.

Compared with C4U G23A, C4U G18C G38A A40C is lower in yeast fitness: 0.783 for the first, 0.545 for the second.

First: C4U U16A
Second: C4U U8A A14U A20C A36C A43C G58C C61A
The yeast fitness of the first is higher: 0.993 for the first, no more than 0.5 for the second.

Compared with C4U G6A C49U, C4U G10C A15G A20U A21G C33U U47C A57C is lower in yeast fitness: 0.706 for the first, no more than 0.5 for the second.

C4U G10C G23A G52A G58A and C4U C30U G48C G68C cannot be ordered by yeast fitness: no more than 0.5 for the first, no more than 0.5 for the second.

Compared with C4U G12C A45C C49U, C4U G25A A70U is higher in yeast fitness: no more than 0.5 for the first, 0.77 for the second.

Going from C4U G41C C55G to C4U U8A U13C C46A, the yeast fitness rises from 0.539 to 0.619.

C4U C34A G56A C60G and C4U G9A C33G G67A cannot be ordered by yeast fitness: no more than 0.5 for the first, no more than 0.5 for the second.

C4U G18C A45U G52A A65U and C4U G17A U19G A21G A43G G63A cannot be ordered by yeast fitness: no more than 0.5 for the first, no more than 0.5 for the second.

Compared with C4U G67A, C4U G17C U47C C49A is lower in yeast fitness: 0.904 for the first, no more than 0.5 for the second.

Compared with C4U G9C C33G C49A A70G, C4U C46U is higher in yeast fitness: no more than 0.5 for the first, 1.01 for the second.

First: C4U C46A
Second: C4U G10A C24U
The yeast fitness of the first is lower: 0.841 for the first, 0.98 for the second.

C4U G48A G52C U54C and C4U G18A G39C G58C G67A cannot be ordered by yeast fitness: no more than 0.5 for the first, no more than 0.5 for the second.

C4U G10C C31G G50C C66U and C4U U8G G12A U54G cannot be ordered by yeast fitness: no more than 0.5 for the first, no more than 0.5 for the second.

Going from C4U G23A C33G C49A U54G A65G to C4U G10A U13C C24U, the yeast fitness rises from no more than 0.5 to 0.741.

C4U U7C C24G C34A A45C G56A C61A A65C A69C A70G and C4U G25A G48C A57U cannot be ordered by yeast fitness: no more than 0.5 for the first, no more than 0.5 for the second.

Compared with C4U G10A C24U G67A, C4U C66U A70C is higher in yeast fitness: 0.751 for the first, 0.83 for the second.

C4U U7G A14U and C4U G18C C49U C61A cannot be ordered by yeast fitness: no more than 0.5 for the first, no more than 0.5 for the second.

Going from C4U G23C G39C G44A G67A to C4U G25A A36G, the yeast fitness rises from no more than 0.5 to 0.641.

C4U G12A C24A G67C and C4U G10C G48C G56C cannot be ordered by yeast fitness: no more than 0.5 for the first, no more than 0.5 for the second.

Going from C4U G25A to C4U U7A C30G C34G A40C C66A A69C, the yeast fitness falls from 0.895 to 0.559.

First: C4U G44A C46U A69C
Second: C4U G38C G41A C61G
The yeast fitness of the first is higher: 0.829 for the first, 0.707 for the second.

Compared with C4U C34G G52A A69C, C4U G9A A40U is higher in yeast fitness: no more than 0.5 for the first, 1.05 for the second.

C4U G9A C24G A37C G41A A57U and C4U G12A C27G C34A C49A C66U cannot be ordered by yeast fitness: no more than 0.5 for the first, no more than 0.5 for the second.

First: C4U G12C U64C
Second: C4U C33A C49U U54G
The yeast fitness of the first is higher: 0.696 for the first, no more than 0.5 for the second.

First: C4U G52A U59A
Second: C4U C60G
The yeast fitness of the first is lower: 0.592 for the first, 0.671 for the second.

Going from C4U C60A to C4U G18C A57U C62U U64A G68C, the yeast fitness falls from 0.532 to no more than 0.5.

C4U G10C G23A U26C A43G U53A and C4U G10A C24U C46G G58A cannot be ordered by yeast fitness: no more than 0.5 for the first, no more than 0.5 for the second.

Going from C4U G25A A69C to C4U G9A C22G C24U A42U U64A G67A, the yeast fitness falls from 0.761 to 0.572.

C4U G41C G51C G58C and C4U G23A U26A A45C cannot be ordered by yeast fitness: no more than 0.5 for the first, no more than 0.5 for the second.

First: C4U C49U U64A
Second: C4U C33A U54G
The yeast fitness of the first is higher: 0.589 for the first, no more than 0.5 for the second.

Compared with C4U G38A G58C C66U, C4U G12A A20G C22U C55U A65U is higher in yeast fitness: no more than 0.5 for the first, 0.53 for the second.

C4U G12A A20G C22U C34U A37G and C4U C34G C49G G68C cannot be ordered by yeast fitness: no more than 0.5 for the first, no more than 0.5 for the second.

Going from C4U U13A A14U C29U C30U A37G to C4U C55U U59G, the yeast fitness rises from no more than 0.5 to 0.587.

First: C4U U8C A42G
Second: C4U U8C A42C
The yeast fitness of the first is higher: 0.69 for the first, 0.539 for the second.

Compared with C4U C31U G67C, C4U G23C U26G A36C A37U A42C A45U C60U C66U A70G is higher in yeast fitness: 0.598 for the first, 0.634 for the second.

C4U C46G G51A G52A and C4U U13G C49A C55U C60U C61U cannot be ordered by yeast fitness: no more than 0.5 for the first, no more than 0.5 for the second.

C4U G23C C29G C31G and C4U U7A C62G cannot be ordered by yeast fitness: no more than 0.5 for the first, no more than 0.5 for the second.

Compared with C4U G12A C27G C34A C49A C60G C61U, C4U C31U C55G A70C is lower in yeast fitness: 0.522 for the first, no more than 0.5 for the second.

Compared with C4U C46G A70C, C4U U8A A37C is lower in yeast fitness: 1.01 for the first, 0.821 for the second.

Compared with C4U C31U A37C C66U A69U, C4U G10A U19C C24U is higher in yeast fitness: no more than 0.5 for the first, 0.721 for the second.

First: C4U U13A A14U U32A G58C
Second: C4U U7G C34G
The yeast fitness of the first is lower: no more than 0.5 for the first, 0.554 for the second.

First: C4U G56C
Second: C4U C46G C66G
The yeast fitness of the first is higher: 0.655 for the first, 0.539 for the second.

Compared with C4U C46U C62U, C4U G23A U26C is lower in yeast fitness: 0.806 for the first, no more than 0.5 for the second.

First: C4U C46U A70G
Second: C4U C31U A45C C46U
The yeast fitness of the first is lower: 0.772 for the first, 1.01 for the second.

Going from C4U U7G C34G C55U to C4U G18A G23C C24G, the yeast fitness falls from 0.563 to 0.518.

First: C4U G17A C22U
Second: C4U C31U A69C
The yeast fitness of the first is lower: no more than 0.5 for the first, 0.669 for the second.

C4U G18C G38A A40C A65G and C4U G18C C24U C61G cannot be ordered by yeast fitness: no more than 0.5 for the first, no more than 0.5 for the second.

C4U G9C C61G and C4U G10C C31G cannot be ordered by yeast fitness: no more than 0.5 for the first, no more than 0.5 for the second.

First: C4U G10A G39C
Second: C4U U13C C30G G48U A70U
The yeast fitness of the first is higher: 0.627 for the first, no more than 0.5 for the second.

First: C4U G48C
Second: C4U G48A
The yeast fitness of the first is higher: 0.951 for the first, 0.857 for the second.

First: C4U G39C U54C
Second: C4U C33G C34G G51C U54C
The yeast fitness of the first is lower: no more than 0.5 for the first, 0.561 for the second.

Going from C4U G39A G67A to C4U G10A G23C, the yeast fitness falls from 0.61 to no more than 0.5.

Going from C4U G25A G48C to C4U G12C U28G U32C C62G, the yeast fitness falls from 0.62 to no more than 0.5.

C4U C49G A57C and C4U G6A G25A U32C cannot be ordered by yeast fitness: no more than 0.5 for the first, no more than 0.5 for the second.

Going from C4U C49U C61G to C4U G18C C46U C60G, the yeast fitness falls from 0.594 to no more than 0.5.

First: C4U C33G A36G G67A G68C
Second: C4U G56A U59C A65C A70G
The yeast fitness of the first is higher: 0.604 for the first, no more than 0.5 for the second.

Compared with C4U U7G A37G, C4U C61G is higher in yeast fitness: 0.536 for the first, 0.63 for the second.

Going from C4U C61A to C4U G63U, the yeast fitness rises from 0.667 to 0.778.

Compared with C4U C62A, C4U C62U is higher in yeast fitness: 0.85 for the first, 0.992 for the second.

First: C4U C62G
Second: C4U C55G A65G C66G
The yeast fitness of the first is higher: 0.808 for the first, no more than 0.5 for the second.

C4U G18A A21C A65C and C4U U8C A20G A43C C49A C66A cannot be ordered by yeast fitness: no more than 0.5 for the first, no more than 0.5 for the second.

First: C4U G12C G51A A65C
Second: C4U C33G U47G
The yeast fitness of the first is lower: no more than 0.5 for the first, 0.591 for the second.

Going from C4U G12C U64C A70U to C4U G51C U59G, the yeast fitness rises from no more than 0.5 to 0.557.

Going from C4U C34G C66A to C4U G9C C24U C30G G51A C60U G67A, the yeast fitness falls from 0.562 to no more than 0.5.

First: C4U G10A C24U C62U
Second: C4U G6A A36C C46U
The yeast fitness of the first is higher: 0.723 for the first, no more than 0.5 for the second.

Compared with C4U G44C C55G A69U, C4U G39A is higher in yeast fitness: no more than 0.5 for the first, 0.982 for the second.

Going from C4U G39C to C4U U8C C11A G12A U28C G44C, the yeast fitness falls from 0.829 to no more than 0.5.

First: C4U G25C G67A
Second: C4U C60G G67A
The yeast fitness of the first is higher: 0.719 for the first, no more than 0.5 for the second.

C4U G41C C60G and C4U G18C A45C cannot be ordered by yeast fitness: no more than 0.5 for the first, no more than 0.5 for the second.

Going from C4U G6C C30G C60U to C4U G39C G48C C62G, the yeast fitness rises from 0.546 to 0.549.

C4U U8A U32G U35A G68U and C4U U8A U13C A57U C60G G68C cannot be ordered by yeast fitness: no more than 0.5 for the first, no more than 0.5 for the second.

Compared with C4U U7G C34G A70U, C4U G63A C66U is higher in yeast fitness: no more than 0.5 for the first, 0.792 for the second.

First: C4U G10A G51C U59G
Second: C4U C33A
The yeast fitness of the first is lower: no more than 0.5 for the first, 0.724 for the second.

C4U G17C C22U A37C and C4U G6C A14C C24G A45C A57C C61U cannot be ordered by yeast fitness: no more than 0.5 for the first, no more than 0.5 for the second.

First: C4U U8G A15U C62U
Second: C4U G10U C24U
The yeast fitness of the first is lower: no more than 0.5 for the first, 0.625 for the second.

First: C4U G12A A20G C22U C55U
Second: C4U G18C C27U C33G A43C A70U
The yeast fitness of the first is lower: 0.606 for the first, 0.659 for the second.

First: C4U G10A C34G A40G U64C
Second: C4U C55U A69U
The yeast fitness of the first is lower: no more than 0.5 for the first, 0.745 for the second.

First: C4U C66U A69U
Second: C4U G6C A14U C24G C66U
The yeast fitness of the first is higher: 0.677 for the first, no more than 0.5 for the second.

C4U U7A U8A A65U and C4U G41C C66A cannot be ordered by yeast fitness: no more than 0.5 for the first, no more than 0.5 for the second.

C4U C49G gave a yeast fitness of 0.874.
